Assay results taken from publication PMC6955414 (British Journal of Clinical Pharmacology, 2019).
Like-named read-outs stand apart in the source and are kept apart here.

Experiments:
[1] = format: in vivo, human; settings: for AUC0–inf, geometric mean / Cmax, geometric mean / AUC_% Extrap / CL/F / Cmax / T1/2 / Tmax / Vz/F / median Tmax: single 200 μg s.c.; for AUC_% Extrap / CL/F / Cmax / T1/2 / Tmax / Vz/F: mean ± SD
Method in brief: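 Open-label phase I study in renally impaired and matched normal-function adults (CLcr ≥90 mL/min), with or without T2DM. A single abdominal s.c. injection was given at 08:00, followed by a standard breakfast. […] Parameters came from noncompartmental analysis; log-transformed AUC0–inf ratios to the normal group were given with 90% CI.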

Safety evaluation = format: in vivo, human
Method in brief: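 Single abdominal s.c. 200 μg dose given fasting on day 1. Monitoring covered adverse events, vital signs, physical examination, fasting venous glucose, blood and urine routine, blood biochemistry and 12-lead ECG. Assessments were at 24, 144, 312 and 720 h post-dose. The safety set comprised all dosed subjects with post-dose safety data.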

[2] = cited from earlier work
[3] = Mild impairment (n=8), single 200 μg s.c.
[4] = Moderate impairment (n=8), single 200 μg s.c.
[5] = Normal renal function (n=10), single 200 μg s.c.
[6] = all groups (26 subjects), single 200 μg s.c.

What does the source list for Polyethylene glycol loxenatide [PEX168]?
AUC0–inf, geometric mean ([1]; Mild impairment (n=8)): 16 500 h^*ng/mL; Cmax, geometric mean ([1]; Mild impairment (n=8)): 48.5 ng/mL; AUC_% Extrap ([1]; Mild renal impairment, n=8): 3.49 ± 1.32%; CL/F ([1]; Mild renal impairment, n=8): 0.0136 ± 0.00657 L/h; Cmax ([1]; Mild renal impairment, n=8): 54.1 ± 29.7 ng/mL; T1/2 ([1]; Mild renal impairment, n=8): 117 ± 16.5 h; Tmax ([1]; Mild renal impairment, n=8): 123 ± 15.4 h; Vz/F ([1]; Mild renal impairment, n=8): 2.28 ± 1.09 L; AUC0–inf, geometric mean ([1]; Moderate impairment (n = 7)): 29 200 h^*ng/mL; Cmax, geometric mean ([1]; Moderate impairment (n = 7)): 73.1 ng/mL; AUC_% Extrap ([1]; Moderate renal impairment, n=7): 6.92 ± 1.75%; CL/F ([1]; Moderate renal impairment, n=7): 0.00711 ± 0.0022 L/h; Cmax ([1]; Moderate renal impairment, n=7): 78.1 ± 35.9 ng/mL; T1/2 ([1]; Moderate renal impairment, n=7): 163 ± 14.7 h; Tmax ([1]; Moderate renal impairment, n=7): 144 ± 33.9 h; Vz/F ([1]; Moderate renal impairment, n=7): 1.69 ± 0.61 L; AUC0–inf, geometric mean ([1]; Normal (n = 8)): 14 600 h^*ng/mL; Cmax, geometric mean ([1]; Normal (n = 8)): 56.6 ng/mL; CL/F ([1]; Normal renal function, n=8): 0.0140 ± 0.00298 L/h; Tmax ([1]; Normal renal function, n=8): 114 ± 45.8 h; Vz/F ([1]; Normal renal function, n=8): 2.44 ± 0.56 L; median Tmax ([1]; mild impairment group): 120 h; Cmax, geometric mean ratio normal vs mild ([1]; mild impairment relative to normal renal function, 90%CI 61.5–119): 85.6%; AUC0–inf, geometric mean ratio normal vs mild ([1]; mild impairment relative to normal renal function, 90%CI 82.1–156): 113%; AUC0–inf increase compared to the normal group ([1]; mild renal impairment): 13.1%; Cmax reduction compared to the normal group ([1]; mild renal impairment): 14.3%; median Tmax ([1]; moderate impairment group): 144 h; Cmax, geometric mean ratio normal vs moderate ([1]; moderate impairment relative to normal renal function, 90%CI 91.7–182): 129%; AUC0–inf, geometric mean ratio normal vs moderate ([1]; moderate impairment relative to normal renal function, 90%CI 144–280): 201%; AUC0–inf increase compared to the normal group ([1]; moderate renal impairment): 100.7%; Cmax increase compared to the normal group ([1]; moderate renal impairment): 29.1%; median Tmax ([1]; normal group): 96 h; Treatment-emergent AE: Abdominal discomforts, % (Safety evaluation; [3]): 0%; Treatment-emergent AE: Acute kidney injury, % (Safety evaluation; [3]): 0%; Treatment-emergent AE: Anaemia, % (Safety evaluation; [3]): 0%; Treatment-emergent AE: Bloating, % (Safety evaluation; [3]): 25%; Treatment-emergent AE: Hiccup, % (Safety evaluation; [3]): 12.5%; Treatment-emergent AE: Increased white blood cell count, % (Safety evaluation; [3]): 0%; Treatment-emergent AE: Nausea, % (Safety evaluation; [3]): 50%; Treatment-emergent AE: Oropharyngeal discomfort, % (Safety evaluation; [3]): 12.5%; Treatment-emergent AE: Overall AEs, % (Safety evaluation; [3]): 87.5%; Treatment-emergent AE: Retching, % (Safety evaluation; [3]): 0%; Treatment-emergent AE: Vomiting, % (Safety evaluation; [3]): 50%; Treatment-emergent AE: Abdominal discomforts, % (Safety evaluation; [4]): 0%; Treatment-emergent AE: Acute kidney injury, % (Safety evaluation; [4]): 12.5%; Treatment-emergent AE: Anaemia, % (Safety evaluation; [4]): 12.5%; Treatment-emergent AE: Bloating, % (Safety evaluation; [4]): 0%; Treatment-emergent AE: Hiccup, % (Safety evaluation; [4]): 12.5%; Treatment-emergent AE: Increased white blood cell count, % (Safety evaluation; [4]): 12.5%; Treatment-emergent AE: Nausea, % (Safety evaluation; [4]): 62.5%; Treatment-emergent AE: Oropharyngeal discomfort, % (Safety evaluation; [4]): 0%; Treatment-emergent AE: Overall AEs, % (Safety evaluation; [4]): 87.5%; Treatment-emergent AE: Retching, % (Safety evaluation; [4]): 12.5%; Treatment-emergent AE: Vomiting, % (Safety evaluation; [4]): 50%; Treatment-emergent AE: Abdominal discomforts, % (Safety evaluation; [5]): 10%; Treatment-emergent AE: Acute kidney injury, % (Safety evaluation; [5]): 0%; Treatment-emergent AE: Anaemia, % (Safety evaluation; [5]): 0%; Treatment-emergent AE: Bloating, % (Safety evaluation; [5]): 50%; Treatment-emergent AE: Hiccup, % (Safety evaluation; [5]): 0%; Treatment-emergent AE: Increased white blood cell count, % (Safety evaluation; [5]): 0%; Treatment-emergent AE: Nausea, % (Safety evaluation; [5]): 20%; Treatment-emergent AE: Oropharyngeal discomfort, % (Safety evaluation; [5]): 0%; Treatment-emergent AE: Overall AEs, % (Safety evaluation; [5]): 70%; Treatment-emergent AE: Retching, % (Safety evaluation; [5]): 0%; Treatment-emergent AE: Vomiting, % (Safety evaluation; [5]): 0%; AE: gastrointestinal disorders, subjects (Safety evaluation; [6]): 80.8%; AE: laboratory tests, subjects (Safety evaluation; [6]): 42.3%; AE: metabolism and nutrition disorders, subjects (Safety evaluation; [6]): 42.3%; Treatment-emergent AE: gastrointestinal disorders, subjects (Safety evaluation; all groups, single 200 μg s.c., including nausea, vomiting and bloating): 80.8%; Tolerability (Safety evaluation; single dose of 200 μg, patients with mild-to-moderate renal impairment): well tolerated

Which in vivo half-life [2] does the source give for exenatide here?
The in vivo half-life was 2 to 3 h.
